INS promoter inh = inhibitors of insulin promoter-driven GFP, primary screen, imaging, TRM-6 cells (human fetal islet line), eGFP reporter, cell count; reporter expression induced with tamoxifen; inhibition, % at 2 µM; 130,000 tested, 0.9% active; AID 1273, 2008;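 active = inhibition above the mean plus 3 SD, with well images judged a real hit on visual review, cut at about 60% in these data, passing the limit was not always enough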
Efa HMGR inh = inhibitors of E. faecalis class II HMGR, primary screen, biochemical, Enterococcus faecalis; HMG-CoA reductase (Enterococcus faecalis, mvaE); inhibition, % at 10 µM; purified E. faecalis HMGR, NADPH absorbance 340 nm kinetic; 190,000 tested, 0.41% active; AID 1066, 2008;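 active = inhibition above a set limit, the median over all tested compounds plus 3 SD, cut at about 9.5% in these data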;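 note: enzyme runs in reverse so mevalonate oxidation gives rising NADPH absorbance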
RAM inhibit = inhibitors of the yeast RAM network, primary screen, dse1pr::URA3 reporter, 5-FOA selection; S. cerevisiae dse1pr::URA3 reporter, 5-FOA growth OD615, 2 d; analog-sensitive cbk1-as2 kinase mutant strain; inhibition, % at 50 µM; 190,000 tested, 1.8% active; AID 868, 2007;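 active = inhibition above a set limit, 3 SD over mean compound inhibition, cut at about 8.4% in these data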;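 note: inhibition rescues growth on 5-FOA so higher OD means more RAM inhibition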
BB579 growth dn = growth inhibitors of yeast BB579 in restrictive medium, primary screen, yeast lifespan-shortening project, S. cerevisiae; AID 804, 2007; inhibition, % at 10 µM; OD615, 48 h; 140,000 tested, 0.51% active;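 active = inhibition above a set limit, 3 SD over the mean compound inhibition, cut at about 44% in these data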
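Test system: DeaD yeast strain BB579 / Buffer or medium: restrictive glucose-based CSMM-D medium / Doses: single 10 µM dose / Schedule: 4 h cell preincubation, 48 h compound exposure, 30 °C humidified / Technique: culture absorbance at 615 nm / Controls: amphotericin B positive control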
Yeast life ext = compounds extending yeast replicative lifespan, primary screen, S. cerevisiae, OD615. S. cerevisiae growth with nicotinamide; deaD strain in restrictive glucose medium. 130,000 tested, 0.68% active. inhibition of the nicotinamide effect, % at 10 µM. AID 775, 2007;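 active = inhibition above a set limit, placed 3 SD over the median of all compounds, cut at about 26% in these data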
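Test system – modified budding yeast, DeaD strain · Compound – single dose 10 µM compound, 0.25% DMSO · Times – culture preincubation 4 h, compound exposure 48 h, both 30 °C · Detection – optical density (absorbance) at 615 nm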
Hits are given with their value. Rows were chosen to be rich in hits. Some 3.7% of all compounds tested hit in one or more screens of this group.

What do the screens show for `CNC(=S)NCc1ccc2[nH]c(C)cc2c1`?
INS promoter inh: inactive; Efa HMGR inh: inactive; RAM inhibit: inactive

How did COc1ccccc1NC(=O)CCN1C(=O)c2ccccc2S1(=O)=O do in these assays?
Efa HMGR inh: inactive; RAM inhibit: inactive

What do the screens show for `Cc1cccc(CSC(Nc2ccc(F)cc2)=C(C#N)C#N)c1`?
INS promoter inh: inactive; Efa HMGR inh: inactive; RAM inhibit: inactive; BB579 growth dn: inactive; Yeast life ext: inactive

How did O=C(Oc1c(Cl)cc(Cl)c2cccnc12)c1ccco1 do in these assays?
INS promoter inh: 68; Efa HMGR inh: inactive; RAM inhibit: inactive; BB579 growth dn: inactive; Yeast life ext: inactive

What do the screens show for `Cn1cc([N+](=O)[O-])c(C(=O)N/N=C/c2ccc3c(c2)OCO3)n1`?
INS promoter inh: 78; Efa HMGR inh: inactive; RAM inhibit: inactive

Results for O=C(N/N=C/c1ccc(N2CCOCC2)cc1)c1ccccc1OCCOc1ccccc1 ?
Efa HMGR inh: inactive; RAM inhibit: inactive

Results for CC(C)(C)NC(=O)CSC(=Nc1ccc(F)cc1)NC#N ?
INS promoter inh: inactive; RAM inhibit: inactive; BB579 growth dn: inactive; Yeast life ext: inactive

What do the screens show for `O=C(Nc1ccc(OC(F)F)c(Cl)c1)C(c1ccccc1)c1ccccc1`?
Efa HMGR inh: inactive; RAM inhibit: 9.6; BB579 growth dn: inactive; Yeast life ext: inactive

Results for Cc1cc2nc(-c3ccc(SCC(=O)Nc4ccc(S(=O)(=O)NC5CC5)cc4)nc3)[nH]c2cc1C ?
INS promoter inh: inactive; Efa HMGR inh: inactive; RAM inhibit: 9.3; BB579 growth dn: inactive; Yeast life ext: inactive

How did Cc1cc(C)c(CSc2ncnc3nc[nH]c23)c(C)c1 do in these assays?
INS promoter inh: inactive; Efa HMGR inh: inactive; RAM inhibit: inactive

How did CCCCCCCCC(=O)N/N=C(\C)c1cccnc1 do in these assays?
INS promoter inh: inactive; Efa HMGR inh: inactive; RAM inhibit: inactive; BB579 growth dn: inactive

What do the screens show for `O=C(NCc1ccc(Cl)s1)c1cc(COc2c(F)cccc2F)on1`?
INS promoter inh: inactive; Efa HMGR inh: inactive; RAM inhibit: 9.1

Results for COC(=O)N1CCCc2cc(C)ccc21 ?
Efa HMGR inh: 11; RAM inhibit: inactive

What do the screens show for `Cc1cc(NC(=O)c2ccccc2-c2ccccc2C(=O)O)no1`?
INS promoter inh: 64; Efa HMGR inh: inactive; RAM inhibit: inactive; BB579 growth dn: inactive; Yeast life ext: inactive

How did O=C(CN1C(=O)C2C3c4ccccc4C(c4ccccc43)C2C1=O)Nc1ccccc1C(=O)O (stereo not given) do in these assays?
Efa HMGR inh: inactive; RAM inhibit: inactive; BB579 growth dn: inactive; Yeast life ext: inactive

How did N#Cc1ccc(C(=O)Nc2cc(S(=O)(=O)N3CCCC3)ccc2OCC(F)(F)F)cc1 do in these assays?
INS promoter inh: inactive; Efa HMGR inh: inactive; RAM inhibit: inactive; BB579 growth dn: inactive; Yeast life ext: inactive

Results for O=C(c1ccccn1)N1CCN(S(=O)(=O)c2ccccc2)CC1 ?
Efa HMGR inh: inactive; RAM inhibit: inactive

Results for COc1ccc(-c2cn[nH]c2N)c(OC)c1 ?
INS promoter inh: 84; Efa HMGR inh: inactive; RAM inhibit: inactive; BB579 growth dn: inactive; Yeast life ext: inactive

How did Cc1ccc(S(=O)(=O)Oc2ccc(C)cc2/C=N/N=C2\NC(=O)C(C)S2)cc1 (stereo not given) do in these assays?
INS promoter inh: 79; Efa HMGR inh: inactive; RAM inhibit: inactive; BB579 growth dn: inactive; Yeast life ext: inactive

What do the screens show for `CN(C)C(=O)CSc1n[nH]c(=O)[nH]c1=O`?
Efa HMGR inh: 20; RAM inhibit: inactive

Results for CCSc1nnc(-c2ccccc2NC(C)=O)c(=O)[nH]1 ?
INS promoter inh: 71; Efa HMGR inh: inactive; RAM inhibit: inactive; BB579 growth dn: inactive; Yeast life ext: inactive

Results for CCOC(=O)c1c(NC(=O)CSc2nnc(Cc3ccccc3)o2)sc(C(C)=O)c1C ?
INS promoter inh: inactive; Efa HMGR inh: inactive; RAM inhibit: 9.0; BB579 growth dn: inactive; Yeast life ext: inactive

Source: PubChem
